RGS4 block: inhibitors of human RGS4; HEK293 M3R/RGS4 inducible, Fluo-4 calcium flux; hits give high values; triggered by carbachol at its EC20; B-score at 10 µM; actives 0.45% (n = 310,000);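 active = B-score, a plate-corrected calcium signal, over three deviations above library mean, with baseline fluorescence within five deviations of library mean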;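 note: RGS4 expression induced by doxycycline in cells with stable M3 receptor; B-score is computed from the integrated fluorescence ratio over baseline after carbachol; higher B-score means a larger calcium signal and so more RGS4 inhibition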
Target sequence (P49798 whole entry, looked up): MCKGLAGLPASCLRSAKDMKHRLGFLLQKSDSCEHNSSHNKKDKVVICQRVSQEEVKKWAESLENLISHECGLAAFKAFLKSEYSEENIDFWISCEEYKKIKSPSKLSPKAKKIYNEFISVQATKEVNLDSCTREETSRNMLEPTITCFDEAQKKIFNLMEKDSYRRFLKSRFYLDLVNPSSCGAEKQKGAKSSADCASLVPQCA
MrgX1 ag: activates human MrgX1 receptor signaling; Q96LB2; MrgX1-HEK293 cells, Fluo-4 calcium fluorescence, agonist mode; hits give high values; B-score at 10 µM; actives 0.44% (n = 310,000);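 active = calcium response B-score plate-corrected fluorescence ratio at least 3 library SD, with starting fluorescence B-score inside 5 SD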
Target sequence (Q96LB2 whole entry, looked up): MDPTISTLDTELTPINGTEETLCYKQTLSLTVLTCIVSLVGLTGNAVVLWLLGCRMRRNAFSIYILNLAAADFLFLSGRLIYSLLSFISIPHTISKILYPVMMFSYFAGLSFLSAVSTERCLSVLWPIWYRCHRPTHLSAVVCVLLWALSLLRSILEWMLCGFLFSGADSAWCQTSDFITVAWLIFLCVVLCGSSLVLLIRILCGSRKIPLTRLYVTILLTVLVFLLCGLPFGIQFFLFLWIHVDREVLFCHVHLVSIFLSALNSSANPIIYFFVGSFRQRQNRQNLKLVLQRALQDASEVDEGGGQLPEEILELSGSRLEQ
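Test system: HEK293 cells stably expressing human MrgX1 receptor; Input: fifteen thousand cells per well; Dosing: compound delivered in addition one of three; Schedule: overnight seeding, then 1 h dark dye loading; Technique: Fluo-4 NW calcium fluorescence; Measure: B-scored fluorescence response ratio; Controls: positive and negative controls per plate.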
RGS4 pot: RGS4 potentiation or activation; actives 0.92% (n = 310,000); HEK293 M3R/inducible RGS4, carbachol calcium flux Fluo4; hits give low values; B-score at 10 µM; AID 463111;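 active = B-score of the integrated calcium signal more than 4 SD below the library mean, with starting fluorescence not abnormally high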;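 note: negative B-score means reduced calcium response which marks RGS4 activation or potentiation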
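Test system: HEK293 cells with stable M3R and inducible RGS4; also added: carbachol at ECmax as muscarinic agonist stimulus; schedule: dye loading 30 min 37 °C, buffer rest 30 min RT; technique: kinetic calcium fluorescence imaging with Fluo4-AM dye, 2 µM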
MrgX1 antag: human MrgX1 receptor antagonism, primary screen. Q96LB2. MRGX1-HEK293 calcium flux, Fluo-4, BAM8-22 antagonism; hits give low values. B-score at 10 µM. actives 1.3% (n = 310,000). AID 588676;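 active = calcium-response B-score plate-corrected more than 3 library SD below zero, starting fluorescence within 5 deviations, no agonist response on first addition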;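 note: peak minus trough fluorescence over baseline after final BAM8-22 challenge near maximal dose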
MrgX1 allo act: allosterically activates human MrgX1 receptor signaling. Q96LB2. MrgX1-HEK293, Fluo-4 calcium flux, FDSS; hits give high values. B-score at 10 µM. actives 0.63% (n = 310,000). AID 588675;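 active = plate-corrected calcium response at least 3 library SD above typical, normal starting fluorescence, not activating the receptor alone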;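 note: compound read alongside a low EC10 to EC30 dose of BAM8-22 agonist; peak minus trough fluorescence over baseline measured at the second addition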
RGS4 activ val: confirmation of RGS4 activators | AID 602282 | shares compounds with RGS4 pot | HEK293 M3R/RGS4 inducible, carbachol calcium flux Fluo4 | inhibition, % at 10 µM | actives 89% (n = 1,100);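 active = inhibition above 3 SD of the buffer control wells, cut at about 41% in these data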;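 note: signal is the integrated peak-minus-minimum Fluo4 fluorescence over baseline ratio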
RGS4 act ctr: RGS4 activator counter-screen hit in non-induced cells; HEK293 M3R non-induced RGS4, Fluo4 calcium flux; after carbachol challenge at its EC90; AID 602283; inhibition, % at 10 µM; shares compounds with RGS4 pot; actives 82% (n = 1,100);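 active = inhibition exceeding 3 SD of buffer-only control wells, cut at about 26% in these data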;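 note: percent drop in integrated peak-minus-baseline over baseline Fluo4 ratio after carbachol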
The depositor's hits bear a star; i = inactive; nt = no result shown. An excerpt weighted towards active compounds, which were near 3.5% of everything screened.

SMILES | RGS4 block | MrgX1 ag | RGS4 pot | MrgX1 antag | MrgX1 allo act | RGS4 activ val | RGS4 act ctr
CNc1nc(-c2ccccc2)[n+](-c2ccc(C)cc2)s1 | i | i | -13.9* | i | i | 97.0* | 93.3*
CSC1=NCCN1C(=O)COc1ccccc1 | i | i | i | i | i | nt | nt
CN1/C(=C\C(=O)Nc2ccc(Br)cc2)C(C)(C)c2ccccc21 | i | i | -9.16* | i | i | 92.0* | 96.3*
COc1ccc(C)cc1NC(=O)CCNS(=O)(=O)c1ccc2c(c1)CC(C)N2C(C)=O (stereo not drawn) | i | i | i | i | i | nt | nt
COc1ccc(OS(=O)(=O)c2c(C)noc2C)cc1 | i | i | -9.31* | i | i | 84.0* | 41.3*
CCOCc1c(C(=O)NC2=Nc3ccccc3NC(CC)=C2C(=O)OCC)oc2ccccc12 | i | i | -8.95* | i | i | 76.5* | 83.8*
CCOC(=O)CSc1nc(C2CC2)cc(-c2ccc(F)cc2)c1C#N | i | i | -8.48* | i | i | 65.5* | 0.0
CC1(C)CC(=O)C=C(NCc2cccc(C(F)(F)F)c2)C1 | i | i | -8.73* | i | i | 0.0 | 0.0
CC(=O)NN1C(=O)/C(=C\c2ccc(Cl)cc2)SC1=S | i | i | -12.3* | i | i | 0.0 | 0.0
CCCCOc1ccc(C(=O)OC2CC(C)N(C)CC2C)cc1 (stereo not drawn) | i | i | -9.52* | i | i | 91.0* | 86.3*
COc1cc2nc(Nc3ccc(C)c(C)c3)nc(N)c2cc1OC | i | i | -10.2* | i | i | 61.0* | 0.0
Cc1cc(=O)n2c3ccccc3n(CC(O)CN3CCN(Cc4ccccc4)CC3)c2c1C#N (stereo not drawn) | i | i | -10.4* | i | i | 73.5* | 42.8*
O=C(NCCN1CCOCC1)N1c2ccccc2Sc2ccccc21 | i | i | -10.6* | i | i | 83.0* | 54.3*
Cc1cc(C)c(S(=O)(=O)n2ccc3ccccc32)c(C)c1 | i | i | -9.47* | i | i | 76.5* | 29.3*
Cc1ccc(NC(=O)c2cc(C(C)(C)C)nn2Cc2ccccc2)cc1 | i | i | -7.64* | i | i | 95.0* | 82.3*
Cc1cc(C(F)(F)F)c(C#N)c(SCC(=O)Nc2nc3ccccc3s2)n1 | i | i | i | i | i | nt | nt
COC(=O)c1ccc(C(=O)OC)c(NC(=O)COC(=O)CC2CC3CCC2C3)c1 (stereo not drawn) | i | i | -9.7* | i | i | 90.0* | 32.8*
CCOc1cc(C(=O)NC2CCCCCCC2)cc(OCC)c1OCC | i | i | i | i | i | nt | nt
O=c1c(Cc2c(F)cccc2Cl)c(O)ccn1CCCn1ccnc1 | i | i | i | i | i | nt | nt
COc1cc(C)c(COc2ncnc3ccccc23)cc1OC | i | i | i | i | i | nt | nt
CCOC(=O)c1ccc(Nc2cc(C)nc(C)c2C(=O)OCC)cc1 | i | i | -8.42* | i | i | 57.5* | 83.8*
N#CCC(=O)N/N=C/c1cn(Cc2ccccc2C#N)c2ccccc12 | i | i | i | i | i | nt | nt
O=C(CCCN1C(=O)/C(=C\c2cccs2)SC1=S)Nc1cccnc1 | i | i | i | i | i | nt | nt
O=C(NNC1CC(=O)N(c2ccccc2)C1=O)c1ccc(COc2ccccc2Cl)o1 (stereo not drawn) | i | i | i | i | i | nt | nt
CCn1c(=NC(=O)c2cccc(N3C(=O)CCC3=O)c2)sc2c(C)ccc(OC)c21 | i | i | -8.6* | i | i | 68.0* | 30.3*
SMILES | RGS4 block | MrgX1 ag | RGS4 pot | MrgX1 antag | MrgX1 allo act | RGS4 activ val | RGS4 act ctr
c1ccc2c(c1)[nH]c1c(N3CCN(C4CCCCC4)CC3)ncnc12 | i | i | -7.77* | i | i | 64.0* | 83.8*
COc1cccc(CNC(=O)CCc2nc3cc(S(=O)(=O)N4CCOCC4)ccc3n2C)c1 | i | i | i | i | i | nt | nt
CCOC(=O)N1CCC(N2CCCC(C(=O)c3cc(C)c(OC)c(C)c3)C2)CC1 (stereo not drawn) | i | i | -8.1* | i | i | 79.0* | 35.3*
CCOC(=O)C1CCN(c2c(C(=O)c3ccccc3)cnc3ccc(CC)cc23)CC1 | i | i | -7.7* | i | i | 90.0* | 42.8*
C=CCN1C(=O)/C(=C2\SC(N3CCOCC3)=NC2=O)c2cc(Br)ccc21 | i | i | -8.63* | i | i | 86.0* | 62.8*
CCNC(=O)C(=O)c1c(-c2ccccc2)[nH]c2ccccc12 | i | i | i | i | i | nt | nt
Cc1cc(/C=C2\C(=N)N3N=C(CC(=O)N4CCOCC4)SC3=NC2=O)c(C)n1Cc1ccccc1 | i | i | i | i | i | nt | nt
O=c1[nH]c2ccccc2cc1CN(Cc1cccnc1)S(=O)(=O)c1ccc(Cl)cc1 | i | i | -7.8* | i | 7.28* | 73.0* | 30.3*
[2H]c1c([2H])c([2H])c(C(=O)c2sc(N3CCCCCC3)nc2-c2ccccc2)c([2H])c1[2H] | i | i | -8.29* | i | i | 92.0* | 61.3*
CCN1CCN(C(=O)Cn2cnc3sc(C)c(S(=O)(=O)N4CCN(c5ncccn5)CC4)c3c2=O)CC1 | i | i | i | i | i | nt | nt
O=C(CNc1ccccc1)c1ccc([N+](=O)[O-])cc1 | i | i | -11.2* | i | i | 76.5* | 83.8*
O=C(Nc1ccc(-c2n[nH]c(=S)o2)cc1)c1ccccc1Br | i | i | i | i | i | nt | nt
C=CCN(C(=O)CNS(=O)(=O)c1ccccc1)C(C(=O)NCCOC)c1cccnc1 (stereo not drawn) | i | i | i | i | i | nt | nt
COc1ccccc1C(=O)NCC(c1cccs1)N1CCc2ccccc21 (stereo not drawn) | i | i | -7.77* | i | i | 61.5* | 36.3*
CCOC(=O)c1ccc(NC(=O)N2CCc3ccccc3C2)cc1 | i | i | -8.86* | i | i | 83.5* | 44.3*
Cc1cccc(Cn2cccc2/C=C2/C(=N)N3C=CSC3=NC2=O)c1 | i | i | i | i | i | nt | nt
O=[N+]([O-])c1cc([N+](=O)[O-])c(Oc2c(F)cccc2F)cc1NN1CCCCC1 | i | i | i | i | i | nt | nt
O=S(=O)(c1cccc2cccnc12)N1CCCCC1 | i | i | i | i | i | nt | nt
